# Screening data deposited in PubChem BioAssay by Broad Institute.
# esBAF inh: blocks esBAF chromatin remodeling in mouse ES cells; reporter increase, % at 12.5 µM; Bmi1-luciferase knock-in reporter, 24 h; 100% = twice the neutral-well signal; AID 602393; actives 2% (n = 350,000); in the data active = activation above about 40%;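 also: 0% = median of the plate's neutral control wells and 100% = double that signal; a rise in the Bmi1 reporter signal indicates esBAF inhibition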
# Wnt bcat act: activates Wnt/beta-catenin signaling in a reporter cell assay. activator, plate reader. activation, % at 9.35 µM. actives 1.2% (n = 300,000). AID 743398; in the data active = activation above about 30%, passing the limit was not always enough;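 also: 0% = neutral control wells and 100% = positive control wells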
# MITF act: activators of MITF-driven TRPM1 promoter activity in SK-MEL-5 cells. SK-MEL-5 TRPM1-promoter luciferase, 24 h; % of positive control, neutral wells = 0. activation, % at 12.5 µM. actives 0.75% (n = 300,000);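 active = mean activation of at least 80% with every replicate also reaching 80%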;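 also: 0% = neutral control wells and 100% = parthenolide positive control wells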
# XiGFP reactiv: X-chromosome reactivation activator | XiGFP mouse fibroblasts, % GFP-positive cells imaging, 3 d; cells co-treated with 5-aza-dC sensitizer; scaled so ellipticine positive control = 100% | activation, % at 7.58 µM | actives 0.055% (n = 360,000) | AID 743238;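 active = mean normalized replicate activation at least 10% and every replicate at or above 10%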;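 also: 0% = median of on-plate neutral control wells and 100% = ellipticine 6 µM median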
#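 System: 68-5-11 XiGFP fibroblast line | Buffer or medium: DMEM containing 5-aza-dC | Compound: Single point | Times: Compounds 3 days, fix/stain 15 min at room temperature | Benchmarks: Positive control ellipticine, 6 µM final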
# Vif inh: HIV Vif inhibition. HEK293T cells, Vif self-association by quenched fluorescence, imaging, 24 h. inhibition, % at 7.49 µM. actives 0.35% (n = 340,000). AID 602346; in the data active = inhibition above about 50%, passing the limit was not always enough
# Starred values were filed as active, the others as inactive; ? = inconclusive; nt = no result given. An excerpt weighted towards active compounds, which were near 2.6% of everything screened.
SMILES,esBAF inh,Wnt bcat act,MITF act,XiGFP reactiv,Vif inh
COc1ccc(-c2ccccc2C2=CC(=O)CC(C)(C)C2=O)cc1,-18,-2,nt,0,nt
O=C1OC(c2ccccc2)=C/C1=C/N1CCCCC1,84*,2,105*,nt,2
COc1ccc(/C=N/N2CCN(c3ccccc3OC)CC2)cc1OC,10,nt,31,nt,-5
C[C@@H]1CN(C)C(=O)c2ccccc2O[C@H]1CN(C)C,nt,nt,nt,0,nt
O=C(NCC[C@H]1CC[C@H](NS(=O)(=O)Cc2ccccc2)[C@@H](CO)O1)C1CC1,2,nt,nt,0,nt
CCC(=O)N1CC2(C1)CN(Cc1ccc(Cl)cc1)[C@@H](CO)c1[nH]c3cc(OC)ccc3c12,nt,nt,nt,0,nt
Cc1ccc(S(=O)(=O)N(C)C[C@H]2Oc3ccc(NC(=O)C4CC4)cc3C(=O)N([C@H](C)CO)C[C@@H]2C)cc1,-4,nt,nt,-1,nt
C/C(=N\Nc1ccc([N+](=O)[O-])cc1)c1cccc(N)c1,85*,26,108*,nt,10
O=C(N/N=C/c1ccccc1Cl)c1ccc(F)cc1,16,nt,47,nt,?
O=C(Nc1nc(-c2ccccn2)cs1)C1CC1,46*,10,47,0,-1
COCC(=O)N1C[C@H](C)[C@@H](OC)CN(C)C(=O)c2ccc(NC(=O)c3cc(C)on3)cc2OC[C@@H]1C,nt,nt,nt,0,nt
Cc1ccc(C(=O)Nc2ccc3ncccc3c2)cc1,-66,22,-47,0,11
O=C(CCSCCc1ccccn1)Nc1ccc(Cc2ccncc2)cc1,-13,-1,9,0,-13
C[C@H](CO)N1C[C@H](C)[C@@H](CN(C)S(=O)(=O)c2cccs2)Oc2c(NS(=O)(=O)c3cn(C)cn3)cccc2C1=O,0,47*,11,-1,nt
C[C@@H]1CN([C@@H](C)CO)C(=O)c2cccc(NC(=O)Nc3ccc4c(c3)OCO4)c2O[C@H]1CN(C)Cc1ccc(Cl)c(Cl)c1,55*,nt,nt,0,nt
Cc1ccc2nc3ccc(N4CCCC4)nn3c(=O)c2c1,39,nt,94*,nt,4
COc1ccc(-c2csc(-c3ccccc3)n2)c(OC)c1,nt,13,86*,0,4
CCCc1nc2c3ccccc3ccn2c1Cc1ccccc1,52*,33*,nt,0,nt
CC(C)OC(=O)/C(=C/c1ccc2c(c1)c1ccccc1n2C)NC(=O)c1ccccc1,nt,28,31,0,-29
CN(C)S(=O)(=O)c1cccc(-c2csc(N/N=C/c3ccco3)n2)c1,28,4,29,0,-7
N=c1n(N)c2ccccc2n1CC(=O)c1ccc(Br)cc1,52*,2,nt,0,-7
O=C(Nc1ccc(C(F)(F)F)cc1)N[C@@H]1CC[C@@H](CCNC(=O)c2ccccc2F)O[C@@H]1CO,5,nt,nt,0,nt
O=C(Nc1ccc(F)cc1)N1CC(=O)N2[C@H](CO)[C@H](c3ccc(C#Cc4ccccc4)cc3)[C@@H]2C1,nt,nt,nt,0,nt
CN(C)/C=N/c1sc2c(c1C#N)CCC2,16,-3,6,nt,-2
CCOc1ccc2c(c1)C(=NNC(=O)c1ccncc1)c1cc(OCC)ccc1-2,54*,49*,3,0,-5
SMILES,esBAF inh,Wnt bcat act,MITF act,XiGFP reactiv,Vif inh
Cc1ccc(COn2c(-c3ccc(Cl)cc3)nc3ccc([N+](=O)[O-])cc32)cc1,54*,42*,102*,nt,-20
O=C(N/N=C/c1ccc2c(c1)OCO2)c1ccccn1,-60,-1,-4,nt,15
Brc1ccc(-c2csc(-c3ccncc3)n2)cc1,nt,55*,?,0,-8
CO[C@@H]1CN(C)C(=O)c2cc(NS(C)(=O)=O)ccc2OC[C@H](C)N(CC2CCOCC2)C[C@H]1C,1,nt,nt,0,nt
Cc1ccc(S(=O)(=O)N(C)C[C@H]2Oc3ccc(NS(=O)(=O)c4ccc(F)cc4)cc3C(=O)N([C@@H](C)CO)C[C@@H]2C)cc1,-1,nt,nt,-1,nt
O=C(Nc1nnc(SCc2ccc(Cl)cc2)s1)C1CC(=O)N(Cc2ccccc2)C1 (stereo not drawn),-14,34*,4,0,-9
CCOC(=O)CN1C(=O)S/C(=C/c2ccc(C)o2)C1=O,12,0,13,0,-4
C[C@H](NC(=O)C[C@@H]1C=C[C@@H](NC(=O)C2CCOCC2)[C@H](CO)O1)c1ccccc1,-5,nt,nt,1,nt
O=S(=O)(NCc1cc(-c2ccc(Cl)cc2)no1)c1ccccc1,7,3,nt,nt,-7
N/C(=N\OC(=O)c1ccccc1)c1cccnc1,56*,51*,17,0,2
CCCn1c(=N)n(CC(=O)c2cccs2)c2ccccc21,-2,-4,0,nt,3
CNC[C@@H]1OCCCC[C@H](C)Oc2ccc(NS(=O)(=O)c3ccc(OC)cc3)cc2C(=O)N([C@H](C)CO)C[C@H]1C,-5,nt,nt,0,nt
C#CCOCCOCCOCCNc1nc(N2CCN(C(=O)CCCCCCCCCCNC(=O)Cn3cc(CCCCCN)nn3)CC2)nc(N2CCN(C(=O)CCCCCCCCCCNC(=O)[C@H]([C@@H](C)CC)n3cc(CCCCN=C(N)N)nn3)CC2)n1,5,nt,-74,nt,104*
Nc1nc(SCc2ccccc2)[nH]c(=O)c1-c1ccccc1,45*,16,68,nt,1
CN(C)C(=O)c1ccc(-c2cc(C(F)(F)F)nn2C)s1,nt,33*,nt,0,6
CCN(CC(=O)Nc1ccc2c(c1)OCCO2)C(=O)c1ccc(C(F)(F)F)cc1,nt,-2,107*,0,-20
COc1ccc(-n2nc([N+](=O)[O-])c(=NCc3ccco3)n2O)cc1,-1,43*,15,0,-6
CCCc1cc2c(=O)c(-c3ccccn3)coc2cc1OC,100*,53*,116*,nt,3
c1ccc(-c2cc(N3CCCCC3)ncn2)cc1,44*,-1,86*,nt,3
Cc1ccc(Nc2nc(CSc3nnnn3C)cs2)cc1,61*,30,75,nt,-18
C[C@H]1CN([C@@H](C)CO)S(=O)(=O)c2ccc(C3=CCCCC3)cc2O[C@H]1CN(C)Cc1ccncc1,4,nt,nt,-1,nt
CC(=O)N(C)C[C@H]1Oc2ncccc2C(=O)N(C)C[C@H]1C,nt,nt,nt,0,nt
O=C(c1cccs1)N1CCC(c2ccccc2)C1 (stereo not drawn),nt,51*,69,nt,3
O=C(Nc1cccc(F)c1)c1ccc2c(c1)OCCO2,40,-1,36,0,0
CCc1cc2c(=O)[nH]c(N3CCCC3)nc2s1,nt,22,41,0,-8
COc1ccc(S(=O)(=O)N2CCOCC2)cc1NC(=O)c1ccc2c(c1)OCCO2,3,40*,-2,0,-1
COc1ccc(/C=C/C(=O)c2cc(F)ccc2OC(=O)c2ccccc2)cc1OC,-19,-33,-63,nt,nt
COc1ccc(Nc2nc(-c3ccc(OC)cc3)cs2)cc1,nt,0,94*,0,0
COC(=O)CN1C(=S)N(c2ccc(OC)cc2)C(=O)/C1=C/c1cccs1,nt,nt,-11,0,21
